Sampled rows, rich in hits. Any-hit rate of the full collection: about 2.6%.
ABHD4 inh – inhibitors of mouse ABHD4. Q8VD66. purified mABHD4, FP-Rh probe fluorescence polarization. inhibition, % at 8.92 µM. 370,000 compounds, 0.54% hits;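 active means inhibition exceeding the mean over every tested compound plus 3 SD, cut at about 30% in these data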;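 further: 0% = plate median of compound wells and 100% = S159A mutant with DMSO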
Target sequence (Q8VD66 whole entry, looked up): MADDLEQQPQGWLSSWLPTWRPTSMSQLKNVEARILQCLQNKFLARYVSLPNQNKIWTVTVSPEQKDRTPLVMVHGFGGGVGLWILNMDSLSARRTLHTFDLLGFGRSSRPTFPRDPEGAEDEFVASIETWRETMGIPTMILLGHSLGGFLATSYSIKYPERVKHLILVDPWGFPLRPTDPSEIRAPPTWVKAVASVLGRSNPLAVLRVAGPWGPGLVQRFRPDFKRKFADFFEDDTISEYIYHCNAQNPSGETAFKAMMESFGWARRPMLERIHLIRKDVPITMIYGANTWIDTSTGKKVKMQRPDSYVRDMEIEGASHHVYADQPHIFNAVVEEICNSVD
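Material: mouse ABHD4 enzyme, wild type; Benchmarks: S159A mutant high control, sample median low control; Buffer or medium: HEPES pH 7.0, NaCl, Pluronic buffer; Signal: fluorescence polarization; Read-out: percent inhibition of probe binding, normalized to plate controls; Timing: pre-incubation 45 min, probe exposure 60 min, at 25 °C; Dosing: 8.92 µM, single dose.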
PRMT1 FP inh – inhibitors of human PRMT1 | AID 652257 | Q99873 | recombinant PRMT1, activity-based probe fluorescence polarization | inhibition, % at 2.79 µM | 370,000 compounds, 1.3% hits;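 active means inhibition above about 21% made by adding two undisclosed values, limit read from the data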
TCR CD3 inh – inhibitors of human TCR-CD3 interaction; inhibition, % at 9.4 µM; 360,000 compounds, 0.37% hits; AID 651800; TAMRA-labeled TCR probe fluorescence, biochemical; in the data active means inhibition above about 19%;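 further: recombinant mutant TCR 2C K166C tagged with TAMRA read by polarization; 0% = receptor in buffer alone and 100% = receptor with positive control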
HTRA1 inh – inhibitors of human serine peptidase HTRA1. Q92743. recombinant HTRA1, FP-rhodamine activity-based probe, fluorescence polarization. inhibition, % at 5.96 µM. 340,000 compounds, 0.5% hits. AID 504803; in the data active means inhibition above about 36%;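 further: 0% = enzyme with DMSO and 100% = wells lacking enzyme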
SIAE primary – human SIAE inhibition, primary screen; SIAE FP-Rh probe binding, fluorescence polarization; Q9HAT2; 370,000 compounds, 0.69% hits; AID 1053197; inhibition, % at 9.66 µM;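 active means inhibition above a cutoff: mean of compounds within the control limits plus 3 SD of those, cut at about 17% in these data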;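 further: 0% = plate median of compound wells and 100% = probe without SIAE protein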
SIAE confirm – human SIAE inhibition, confirmation; SIAE FP-Rh activity-based probe, fluorescence polarization; shares compounds with SIAE primary; 2,300 compounds, 13% hits; inhibition, % at 9.66 µM; AID 1117263;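 active means mean inhibition of the replicates above the hit cutoff set in the primary screen, cut at about 17% in these data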;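 further: 0% = SIAE with DMSO and probe and 100% = probe without SIAE; inhibitors lower polarization as more probe stays unbound to SIAE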
* = called active by the depositor; / = no result shown.

SMILES | ABHD4 inh | PRMT1 FP inh | TCR CD3 inh | HTRA1 inh | SIAE primary | SIAE confirm
COCCCn1c(SCc2nnc(-c3ccccc3)o2)nc2sc3c(c2c1=O)CCC3 | -2 | -1 | 9 | -6 | -3 | /
Cc1ccc(S(=O)(=O)N2CCOC23CCN(S(=O)(=O)c2cccs2)CC3)cc1 | 3 | 0 | -5 | 3 | 18* | 4
O=C(c1cccc(Cl)c1)C1CCCN(C(=O)c2ccoc2)C1 (stereo unspecified) | 1 | -3 | 9 | -1 | 1 | /
COc1cc(NS(=O)(=O)c2ccc(NC(=O)CCC(=O)O)cc2)nc(OC)n1 | 0 | -1 | 1 | 3 | 17* | -7
Cc1cc(C)c2nc(-c3ccccc3)ccc2c1 | 5 | -2 | 3 | / | 2 | /
CC(=O)c1sc(NC(=O)CN2C(=O)C3CC=CCC3C2=O)nc1-c1ccccc1 (stereo unspecified) | -4 | 4 | -3 | -7 | -4 | /
CCOC(=O)c1sc2ccc(S(=O)(=O)N3CCCCC3)cc2c1N | -10 | 1 | 4 | -18 | 21* | -2
CC(=O)c1ccc(OC(=O)CCN2c3ccccc3Sc3ccccc32)cc1 | -5 | -1 | 2 | 35 | 19* | -3
CC(=O)C1=C(C)N(Cc2ccc(F)cc2)C(=S)NC1c1cccc(Cl)c1 (stereo unspecified) | -8 | 2 | 3 | / | -4 | /
Cc1ccc(CNC(=O)[C@H]2O[C@@H](n3ccc(N)nc3=O)[C@H](O)[C@@H]2O)o1 | 6 | 0 | 3 | / | 25* | 19*
CCCN(CCC)Cc1cc(=O)oc2ccccc12 | 3 | -1 | -6 | / | 4 | /
COc1cccc(CN2CCc3[nH]c(=S)[nH]c(=O)c3C2)c1 | 7 | 0 | 1 | -4 | 22* | -1
Cc1ccc(C(=O)C(OC(=O)CCC(=O)Nc2cccc(C)c2)c2ccccc2)cc1 (stereo unspecified) | 8 | 0 | 11 | -7 | 21* | -1
CCN1C(=O)CC(N2CCC(C(=O)OC)CC2)C1=O (stereo unspecified) | 2 | -2 | 4 | 6 | 0 | /
CC(C)Cc1nnc(NC(=O)CCNC(=O)c2ccco2)s1 | -1 | 1 | 2 | 1 | 29* | 1
Oc1ccc(/C=N/Nc2ccnc3cc(Cl)ccc23)c(O)c1 | 15 | 0 | -11 | 10 | 27* | 36*
Cc1ccc(N/N=C(\C#N)C(N)=S)c(C)c1 | 5 | 0 | 7 | 0 | 54* | 0
COc1ccc(-c2cc(-c3nnc(SCc4cccc5ccccc45)n3N)[nH]n2)cc1 | -13 | 8 | / | / | -3 | /
COc1cccc2[nH]c(C(=O)NC(C)c3ccccc3)cc12 (stereo unspecified) | -7 | -2 | 2 | -6 | 7 | /
CCOc1ccc(NC(=O)C/C(C)=N/NC(=O)c2cnccn2)cc1 | -5 | 0 | 7 | 4 | 20* | 0
Cc1csc(NC(=O)CN2C(=O)COc3ccc(Cl)cc32)n1 | -2 | -2 | -2 | 0 | 2 | /
CS(=O)(=O)c1cccc(C(=O)Nc2ccc3c(c2)OCCCO3)c1 | 0 | -2 | 6 | -2 | 2 | /
Clc1ccc(SCc2csc(N3CCOCC3)n2)cc1 | 0 | -1 | 5 | 0 | 18* | -1
Nc1nc(NCc2ccco2)nc(N2CCCCC2)c1[N+](=O)[O-] | -1 | 0 | 6 | 3 | 19* | 1
O=C(NNc1nc2ccccc2o1)c1ccccc1 | 6 | -4 | 7 | / | 18* | 0
SMILES | ABHD4 inh | PRMT1 FP inh | TCR CD3 inh | HTRA1 inh | SIAE primary | SIAE confirm
Cc1ccnc(NC(=O)c2cccc(S(=O)(=O)NCc3ccccc3)c2)c1 | -8 | -10 | 3 | -20 | 21* | -3
Oc1ccc(/C=N/Nc2ccc3ccccc3c2)c(O)c1 | 17 | 9 | 0 | 28 | 21* | 17
Cc1ccc(C)c(NC(=S)NCc2ccc3c(c2)OCO3)c1 | 0 | -1 | 8 | 0 | 18* | -2
C/C=C\C=C/C(=O)Nc1cccc(C2=NOC3(C2)C[C@@H](C(N)=O)N(C(=O)COc2ccc(Cl)cc2)C3)c1 (stereo partly specified) | -16 | 12 | -4 | -52 | -27 | /
CC/C(Cc1ccccc1)=N/NC(=O)c1cccc(Br)c1 | -6 | -2 | 5 | -10 | 18* | 0
CC(=O)Nc1ccc(S(=O)(=O)N(C)CC(=O)N/N=C/c2ccncc2)cc1 | 4 | -2 | 5 | 9 | 5 | /
COc1c(S(=O)(=O)N2CCN(C(=O)c3ccco3)CC2)ccc(Cl)c1Cl | -3 | -1 | 6 | 0 | 73* | 2
Cc1ccc(NC(=O)NNC(=O)c2cc3ccccc3cc2O)c(C)c1 | 18 | -1 | 14 | 35 | 22* | -4
COc1ccc(-c2sc3ccccc3c2-c2ccc(OCCN3CCCCC3)cc2)cc1 | 11 | 3 | 2 | -19 | 4 | /
CC(C)(C)OC(=O)N1Cc2[nH]c3ccccc3c2C[C@@H]1C(=O)O | -2 | -1 | -5 | 0 | 26* | 3
NC(=O)c1sc2nc(-c3ccccc3)ccc2c1N | 2 | 4 | -6 | -22 | 2 | /
O=S1(=O)N[C@@H](Cc2ccccc2)COc2cc(N3CCOCC3)ccc21 | 6 | 1 | 4 | / | 3 | /
C[C@@H]1CN([C@@H](C)CO)C(=O)c2cc(Br)cnc2O[C@@H]1CN(C)C(=O)c1ccc(F)cc1 | -5 | -2 | 8 | / | 2 | /
COc1ccc(NC(=O)Cc2ccsc2)c(OC)c1 | 6 | 0 | 0 | 5 | 18* | -2
CN(C)CCCN(C(=O)c1ccc(S(=O)(=O)N(C)Cc2ccccc2)cc1)c1nc2cc3c(cc2s1)OCO3 | 4 | -1 | 6 | -21 | 22* | 15
CCN1CCCC1CNC(=O)C(=O)NC(C)C (stereo unspecified) | 1 | -4 | 1 | 5 | -8 | /
O=C(Cc1c[nH]c2ccccc12)Nc1ccc(Nc2cccnc2)c(-c2ccc(-c3ccccc3)cc2F)c1 | 19 | 9 | 0 | / | 22* | -2
O=C(Nc1ccc(N2CCCC2)cc1)c1cccc(F)c1 | 9 | 4 | -10 | 26 | 18* | -1
Cc1nc(SCC(=O)N2CCN(C(=O)c3ccco3)CC2)c2c(C)c(C)sc2n1 | -5 | 2 | 4 | 0 | 4 | /
Cc1cc(N/N=C/c2ccc(O)cc2O)c2ccccc2n1 | 2 | 5 | 1 | 5 | 4 | /
CCN(CCO)C(=O)c1ccc2nc(Cc3ccc(OC)cc3)oc2c1 | -2 | -1 | 9 | 0 | 24* | -2
Cc1ccc(/C=C/c2nc3ccccc3[nH]2)o1 | 9 | 13 | 2 | 2 | 24* | -7

Assay outcomes: PubChem, The Scripps Research Institute Molecular Screening Center
